This is an account of results in ChEMBL document CHEMBL1153904, “FR290581, a novel sordarin derivative: synthesis and antifungal activity” (Bioorg Med Chem Lett, 2009).

As a reminder, the MIC is the smallest concentration in the dilution series that meets the test's criterion for growth inhibition. Read a high MIC as a need for much substance. What is called Cmax is the peak of the concentration-time curve. A word on the half-life: it is the time needed for the level to fall by half in the phase considered. Read a low half-life as rapid decline. Usually ED50 stands for the dose that gives a 50% effect, or the effect in half of the subjects. Low readings indicate greater potency, high ones weaker potency.

In series [1] the test system is Candida albicans. Briefly: Antifungal activity against Candida albicans ATCC 90028. The class given is functional.
In series [2] the test system is Candida albicans. Briefly: Antifungal activity against fluconazole-resistant Candida albicans 22009. The class given is functional.
The test system of the next series is Nakaseomyces glabratus. Briefly: Antifungal activity against Candida glabrata ATCC 90030. The class given is functional. In short, it runs like this: (§1)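 Read-out is the minimum inhibitory concentration, in µg/mL.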
A further series deals with Candida tropicalis. As to the kind of experiment: Antifungal activity against Candida tropicalis 21005. The class given is functional. An outline of the steps:
as §1

Another series has as its system Candida parapsilosis. As to the kind of experiment: Antifungal activity against Candida parapsilosis ATCC 22019. The class given is functional. To be noted: Lodderomyces parapsilosis. In short, it runs like this:
as §1

Another series relates to Aspergillus fumigatus. As to the kind of experiment: Antifungal activity against Aspergillus fumigatus ATCC 204305. The class given is functional. An outline of the steps: as §1
In series [3] the test system is Candida albicans. As to the kind of experiment: Antifungal activity against Candida albicans […] in ICR mouse serum drug administered po twice a day. The class given is functional. In short, it runs like this:
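MIC measured in mouse serum, in µg/mL.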

A short description of series [4]: Cmax in mouse at 2 mg/kg, po. Set-up: dose 2 mg/kg, route oral. The class given is ADME, organism-based. Particulars: in vivo. An outline of the steps: (§2)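 Mice received a single oral dose of 2 mg/kg. Cmax is reported in µg/mL and half-life in hours.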
Series [5] in a line: Half life in mouse at 2 mg/kg, po. The class given is ADME, organism-based. More on the design: dose 2 mg/kg, route oral. To be noted: in vivo. In short, it runs like this: as §2
The test system of series [6] is Candida albicans. Briefly: Antifungal activity against Candida albicans FP633 in po dosed ICR mouse candidiasis model treated after 1 hr post infection for 4 days. The class given is functional. In short, it runs like this:
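ED50 (mg/kg) determined in a mouse systemic candidiasis model, with compound given orally.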

In series [7] the test system is Candida albicans. Briefly: Antifungal activity against Candida albicans FP633 in po dosed ICR mouse assessed as kidney burden per gram of tissue at 20 mg/kg, po after 24 hrs of inoculation. The class given is functional. In short, it runs like this:
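Mouse systemic C. albicans infection, oral dosing, n = 5 per group. Kidney fungal burden was read as log cfu per g kidney at 24 h after inoculation and expressed as the change relative to the 0 h control. Significance was tested against the 0 h control by Dunnett comparison.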

The test system of the next series is Cryptococcus neoformans. As to the kind of experiment: Antifungal activity against Cryptococcus neoformans TIMM 0354. The class given is functional. In short, it runs like this: as §1

In brackets after ≈: the same amount, converted by molar mass. A value given as a limit tells only on which side of the number the result lay.

As for `CCCC[C@@H]1C[C@H](C23C[C@@H]4[C@H](C)CC[C@H]4[C@@]4(C=O)CC2C=C(C(C)C)[C@@]34C(=O)O)O[C@H]1CN1CCC(N2C[C@@H](C)O[C@@H](C)C2)CC1`, the MIC with Candida albicans [1] is 0.5 µg/mL (≈ 0.783 µM); with Candida albicans [2], 0.5 µg/mL (≈ 0.783 µM); against Nakaseomyces glabratus, 1 µg/mL (≈ 1.57 µM); against Candida tropicalis it was 0.5 µg/mL (≈ 0.783 µM); in the series on Candida parapsilosis, 8 µg/mL (≈ 12.5 µM); in the series on Aspergillus fumigatus, 128 µg/mL (≈ 200 µM). In addition, the values for the MIC against Candida albicans [3] and against Cryptococcus neoformans were 0.25 µg/mL (≈ 0.391 µM) and 4 µg/mL (≈ 6.26 µM), respectively. Moreover, in [4], the peak level (Cmax) was 1000 ng/mL. This molecule also showed a half-life in series [5] of 3.4 h. In addition, the ED50 with Candida albicans [6] was 2 mg/kg. In the series on Candida albicans [7], the deltalog10CFU is -1.09.
Regarding `OC(Cn1cncn1)(Cn1cncn1)c1ccc(F)cc1F` [FLUCONAZOLE], the MIC in the series on Candida albicans [1] was 0.125 µg/mL (≈ 0.408 µM); in the series with Candida albicans [2], 128 µg/mL (≈ 418 µM); in the series with Nakaseomyces glabratus, 16 µg/mL (≈ 52.2 µM); in the series on Candida tropicalis it was 0.25 µg/mL (≈ 0.816 µM); against Candida parapsilosis it was 1 µg/mL (≈ 3.27 µM); in the series on Aspergillus fumigatus, above 128 µg/mL. Also, in the series with Cryptococcus neoformans, inhibition of growth (MIC) required 0.25 µg/mL (≈ 0.816 µM). In addition, the deltalog10CFU in the series on Candida albicans [7] was -0.19.
For the molecule `CO[C@H]1[C@@H](O)[C@H](O)[C@H](OC[C@@]23C[C@@H]4[C@H](C)CC[C@H]4[C@@]4(C=O)CC2C=C(C(C)C)[C@@]34C(=O)O)O[C@@H]1C` [SORDARIN], the MIC in the series with Candida albicans [1] was 32 µg/mL (≈ 65 µM); in the series with Candida albicans [2], 64 µg/mL (≈ 130 µM); in the series with Nakaseomyces glabratus it was 64 µg/mL (≈ 130 µM); against Candida tropicalis it was 64 µg/mL (≈ 130 µM); against Candida parapsilosis it was above 128 µg/mL; in the series with Aspergillus fumigatus it was above 128 µg/mL. The MIC with Candida albicans [3] is 32 µg/mL (≈ 65 µM); against Cryptococcus neoformans, above 128 µg/mL. The same molecule showed a Cmax in series [4] of 20 ng/mL. Besides, the half-life in [5] is 0.33 h. The molecule also registered an ED50 in the series with Candida albicans [6] above 40 mg/kg.
